Experimental data collected from several papers.
Lines come from different studies, so protocols differ.
Target: NUAK family SNF1-like kinase 1 (NUAK1, Homo sapiens, UniProt O60285)
Sequence (O60285 1-661, as in one of the studies): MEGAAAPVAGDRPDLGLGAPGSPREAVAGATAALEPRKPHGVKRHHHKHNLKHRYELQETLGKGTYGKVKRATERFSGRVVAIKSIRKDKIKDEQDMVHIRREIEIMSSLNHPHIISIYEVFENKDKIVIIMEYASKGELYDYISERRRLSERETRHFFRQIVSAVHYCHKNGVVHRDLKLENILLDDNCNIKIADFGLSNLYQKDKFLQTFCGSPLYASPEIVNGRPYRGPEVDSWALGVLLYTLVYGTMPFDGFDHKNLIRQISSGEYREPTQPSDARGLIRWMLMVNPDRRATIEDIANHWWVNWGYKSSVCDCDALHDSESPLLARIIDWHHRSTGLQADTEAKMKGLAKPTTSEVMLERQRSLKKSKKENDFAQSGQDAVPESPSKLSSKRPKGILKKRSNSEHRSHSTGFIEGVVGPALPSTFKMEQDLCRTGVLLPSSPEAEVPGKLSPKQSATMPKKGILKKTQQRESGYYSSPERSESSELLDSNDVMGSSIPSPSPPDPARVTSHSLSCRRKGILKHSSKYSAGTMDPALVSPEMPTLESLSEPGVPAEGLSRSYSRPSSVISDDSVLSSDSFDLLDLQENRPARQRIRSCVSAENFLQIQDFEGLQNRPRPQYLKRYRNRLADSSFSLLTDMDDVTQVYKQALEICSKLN

SMILES	test	conditions	measurement	value
O=c1[nH]c2ccccc2n1C1CCN(Cc2ccc(-c3[nH]c4cc5ncnc5cc4nc3-c3ccccc3)cc2)CC1	cell-free assay	0.5 µM	remaining signal	103%
C#Cc1n[nH]c2c(-c3cn([C@@H](C)c4ccccn4)c(=O)[nH]c3=O)cc(F)cc12	enzyme activity, inhibitor	0.1 µM	inhibition	3.3%
Cn1cc(-c2cc(F)cc(N3CCn4c(cc5c4CCCC5)C3=O)c2CO)cc(Nc2ccc(N3CCN(C4COC4)CC3)cn2)c1=O	enzyme activity, inhibitor	0.1 µM	inhibition	17%
N#CC1(c2ccccn2)CCN(Cc2cc(C(=O)O)c(=O)n3ccccc23)CC1	cell-free assay, competition with immobilised ligand	1 µM	remaining binding	98%
CC(C)(C)c1cc(C=C(C#N)C#N)cc(Br)c1O	enzyme activity, inhibitor	0.5 µM	remaining activity	95.4%
Cc1nn(C)cc1-c1nc2c(N3CCN(Cc4ccc(Cl)cc4)CC3)c(Cl)cnc2[nH]1	binding, competition with immobilised ligand	1 µM	remaining binding	9.6%
C#Cc1n[nH]c2c(-c3cn([C@@H](C)c4ccccc4)c(=O)[nH]c3=O)cc(F)cc12	enzyme activity, inhibitor	0.1 µM	inhibition	0.4%
Cn1cc(-c2cccc(N3CCc4c(sc5c4CC(C)(C)C5)C3=O)c2CO)cc(Nc2ccncn2)c1=O	enzyme activity, inhibitor	1 µM	inhibition	14%
Nc1ncc(-c2nc(N3CCOCC3)nc(N3CCOCC3)n2)c(C(F)F)n1	binding, competition with immobilised ligand	10 µM	remaining binding	94%
Cn1cncc1[C@](O)(COc1ccc(C#N)cc1-c1ccc(OC(F)(F)F)cc1)c1ccc(C#N)cc1	cell-free assay, competition with immobilised ligand	1 µM	remaining binding	81%
COc1ncccc1-c1cnn2ccc(N3CCN(C(=O)OC(C)C)CC3)nc12	binding, competition with immobilised ligand	1 µM	remaining binding	65%
